Calls of active or inactive are those of the source. No cut-off for these calls is given here.
Legend:
[1] = target: Cyclin-dependent kinase 4 (Homo sapiens) (UniProt P11802); experiment: Inhibition of CDK4 (unknown origin) at 1000 nM relative to control
[2] = target: Receptor tyrosine-protein kinase erbB-4 (Homo sapiens) (UniProt Q15303); experiment: Inhibition of ErbB4 (unknown origin) at 10 nM relative to control
Procedure, shortened: (§1)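 Purified recombinant kinase domains run in ELISA on precoated poly(Glu,Tyr) 4:1 (20 µg/mL) with 10 µM ATP in 50 mM HEPES pH 7.4, 50 mM MgCl2, 0.5 mM MnCl2, 0.2 mM Na3VO4, 1 mM DTT; 1% DMSO control; 60 min at 37 °C. Phosphotyrosine read by PY99 antibody, HRP anti-mouse IgG, OPD/H2O2 at 490 nm; inhibition = [1−A490/A490control]×100%; two separate experiments.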

[3] = target: Hepatocyte growth factor receptor (Homo sapiens) (UniProt P08581); experiment: Inhibition of c-Met (unknown origin) at 1000 nM relative to control
Chain of Hepatocyte growth factor receptor (Homo sapiens) (P08581 whole entry): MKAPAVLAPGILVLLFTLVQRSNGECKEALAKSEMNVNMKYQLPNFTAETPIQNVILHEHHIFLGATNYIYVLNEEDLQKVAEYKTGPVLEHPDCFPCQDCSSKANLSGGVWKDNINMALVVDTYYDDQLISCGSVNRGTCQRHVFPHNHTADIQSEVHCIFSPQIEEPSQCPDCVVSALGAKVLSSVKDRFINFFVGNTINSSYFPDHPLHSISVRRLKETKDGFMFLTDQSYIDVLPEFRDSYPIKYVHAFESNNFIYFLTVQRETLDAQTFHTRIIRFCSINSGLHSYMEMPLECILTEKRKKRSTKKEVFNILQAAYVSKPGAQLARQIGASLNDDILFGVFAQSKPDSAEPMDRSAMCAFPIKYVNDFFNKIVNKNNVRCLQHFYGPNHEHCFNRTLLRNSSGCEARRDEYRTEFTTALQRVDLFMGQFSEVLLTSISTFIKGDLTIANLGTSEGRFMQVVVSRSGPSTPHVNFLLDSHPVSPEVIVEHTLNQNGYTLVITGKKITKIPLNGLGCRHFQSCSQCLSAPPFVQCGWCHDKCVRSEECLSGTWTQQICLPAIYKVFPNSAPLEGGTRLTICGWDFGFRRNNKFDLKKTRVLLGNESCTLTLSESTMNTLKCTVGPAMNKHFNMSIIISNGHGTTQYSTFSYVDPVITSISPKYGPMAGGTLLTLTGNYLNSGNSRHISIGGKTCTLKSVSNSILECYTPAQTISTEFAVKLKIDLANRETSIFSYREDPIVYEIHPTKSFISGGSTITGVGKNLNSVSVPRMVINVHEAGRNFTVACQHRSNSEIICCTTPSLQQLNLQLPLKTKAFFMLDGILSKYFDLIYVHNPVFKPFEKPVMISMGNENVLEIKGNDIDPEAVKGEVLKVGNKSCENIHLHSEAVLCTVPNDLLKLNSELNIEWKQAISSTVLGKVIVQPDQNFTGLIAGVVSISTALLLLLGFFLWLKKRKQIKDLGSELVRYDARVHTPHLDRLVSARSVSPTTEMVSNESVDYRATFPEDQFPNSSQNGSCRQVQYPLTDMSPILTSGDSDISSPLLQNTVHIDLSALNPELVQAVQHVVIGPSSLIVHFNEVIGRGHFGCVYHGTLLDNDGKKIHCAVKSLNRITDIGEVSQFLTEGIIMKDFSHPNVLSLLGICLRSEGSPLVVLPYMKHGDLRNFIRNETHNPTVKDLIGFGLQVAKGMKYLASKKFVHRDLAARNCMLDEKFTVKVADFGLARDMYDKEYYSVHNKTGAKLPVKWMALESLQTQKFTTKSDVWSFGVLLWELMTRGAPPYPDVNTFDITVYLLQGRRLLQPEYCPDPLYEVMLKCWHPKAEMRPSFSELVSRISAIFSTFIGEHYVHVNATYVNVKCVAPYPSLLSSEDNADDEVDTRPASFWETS
Procedure, shortened: (§2)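 ELISA with purified recombinant kinase on plates precoated with poly(Glu,Tyr) 4:1 at 20 µg/mL. ATP 10 µM in HEPES pH 7.4 buffer with MgCl2, MnCl2, Na3VO4 and DTT. Run 60 min at 37 °C. Detected with anti-phosphotyrosine PY99, HRP secondary antibody and o-phenylenediamine, read at 490 nm. Inhibition % = [1 − A490/A490 control]×100. 1% DMSO as negative control.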

[4] = target: Cyclin-dependent kinase 6 (Homo sapiens) (UniProt Q00534); experiment: Inhibition of CDK6 (unknown origin) at 100 nM relative to control
[5] = target: Fibroblast growth factor receptor 3 (Homo sapiens) (UniProt P22607); experiment: Inhibition of FGFR3 (unknown origin) at 10 nM relative to control; procedure, shortened: as §1
[6] = target: Cyclin-dependent kinase 4 (Homo sapiens) (UniProt P11802); experiment: Inhibition of CDK4 (unknown origin) at 100 nM relative to control
[7] = system: T1, Discoidin domain-containing receptor 2 (Homo sapiens), Q16832 [I638F]; experiment: Inhibition of DDR2 I638F mutant phosphorylation in human NCI-H2286 cells after 2 hrs by Western blot analysis; type: cell-based
T1 sequence (whole entry): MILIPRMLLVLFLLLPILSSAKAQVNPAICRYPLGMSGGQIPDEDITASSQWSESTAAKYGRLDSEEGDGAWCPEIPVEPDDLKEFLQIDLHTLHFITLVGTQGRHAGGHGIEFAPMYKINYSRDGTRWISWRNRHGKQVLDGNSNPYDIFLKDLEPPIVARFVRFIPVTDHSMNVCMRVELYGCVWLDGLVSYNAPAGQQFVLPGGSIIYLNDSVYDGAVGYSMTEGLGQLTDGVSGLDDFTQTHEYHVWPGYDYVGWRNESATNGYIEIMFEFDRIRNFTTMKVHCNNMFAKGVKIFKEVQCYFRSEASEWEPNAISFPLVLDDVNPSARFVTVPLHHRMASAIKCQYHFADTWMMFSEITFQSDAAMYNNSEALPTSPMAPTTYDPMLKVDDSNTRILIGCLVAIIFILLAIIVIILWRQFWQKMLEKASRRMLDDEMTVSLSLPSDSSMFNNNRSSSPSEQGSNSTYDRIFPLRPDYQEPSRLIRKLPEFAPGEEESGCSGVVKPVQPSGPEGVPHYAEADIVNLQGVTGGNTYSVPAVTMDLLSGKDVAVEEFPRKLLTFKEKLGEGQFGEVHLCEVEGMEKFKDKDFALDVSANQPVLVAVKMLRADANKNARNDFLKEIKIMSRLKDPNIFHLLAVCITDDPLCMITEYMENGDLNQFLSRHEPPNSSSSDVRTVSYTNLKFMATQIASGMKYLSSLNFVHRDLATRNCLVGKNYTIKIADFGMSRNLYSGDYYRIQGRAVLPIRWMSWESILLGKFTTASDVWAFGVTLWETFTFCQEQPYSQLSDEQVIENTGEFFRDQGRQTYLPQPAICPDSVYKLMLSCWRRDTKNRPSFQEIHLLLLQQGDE
Procedure, shortened: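 NCI-H2286 cells exposed to compound for 2 h at 37 °C and lysed in SDS sample buffer. Lysates run on 10% SDS-PAGE and blotted to nitrocellulose. Membranes probed for phospho- and total DDR2, ERK and Akt, with GAPDH as loading control, and detected by HRP secondary antibody and enhanced chemiluminescence.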

[8] = target: Fibroblast growth factor receptor 4 (Homo sapiens) (UniProt P22455); experiment: Inhibition of FGFR4 (unknown origin) at 10 nM relative to control; procedure, shortened: as §1
Chain of Fibroblast growth factor receptor 4 (Homo sapiens) (P22455 22-802 limits assumed): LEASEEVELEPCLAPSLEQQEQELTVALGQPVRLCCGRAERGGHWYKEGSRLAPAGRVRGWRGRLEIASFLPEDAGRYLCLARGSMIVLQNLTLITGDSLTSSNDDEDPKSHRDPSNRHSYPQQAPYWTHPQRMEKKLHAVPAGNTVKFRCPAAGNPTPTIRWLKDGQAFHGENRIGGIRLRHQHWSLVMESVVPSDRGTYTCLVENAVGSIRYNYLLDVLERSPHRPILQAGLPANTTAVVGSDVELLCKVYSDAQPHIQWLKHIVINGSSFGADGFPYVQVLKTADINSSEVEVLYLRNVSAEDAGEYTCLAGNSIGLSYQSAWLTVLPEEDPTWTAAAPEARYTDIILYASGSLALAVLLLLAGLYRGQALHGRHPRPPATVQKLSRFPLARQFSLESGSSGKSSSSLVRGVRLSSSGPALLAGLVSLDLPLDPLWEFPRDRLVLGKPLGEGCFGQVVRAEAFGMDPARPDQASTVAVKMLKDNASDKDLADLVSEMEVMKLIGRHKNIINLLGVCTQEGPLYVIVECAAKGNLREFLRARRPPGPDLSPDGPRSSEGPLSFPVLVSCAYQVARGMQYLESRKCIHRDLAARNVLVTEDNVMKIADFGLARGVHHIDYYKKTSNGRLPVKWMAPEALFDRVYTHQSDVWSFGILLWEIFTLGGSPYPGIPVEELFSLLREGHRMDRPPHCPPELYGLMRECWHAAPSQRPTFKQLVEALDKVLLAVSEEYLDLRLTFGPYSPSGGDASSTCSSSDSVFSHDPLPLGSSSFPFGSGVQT

[9] = target: Focal adhesion kinase 1 (Homo sapiens) (UniProt Q05397); experiment: Inhibition of FAK (unknown origin) at 100 nM relative to control; procedure, shortened: as §1
Chain of Focal adhesion kinase 1 (Homo sapiens) (Q05397 2-1052 limits assumed): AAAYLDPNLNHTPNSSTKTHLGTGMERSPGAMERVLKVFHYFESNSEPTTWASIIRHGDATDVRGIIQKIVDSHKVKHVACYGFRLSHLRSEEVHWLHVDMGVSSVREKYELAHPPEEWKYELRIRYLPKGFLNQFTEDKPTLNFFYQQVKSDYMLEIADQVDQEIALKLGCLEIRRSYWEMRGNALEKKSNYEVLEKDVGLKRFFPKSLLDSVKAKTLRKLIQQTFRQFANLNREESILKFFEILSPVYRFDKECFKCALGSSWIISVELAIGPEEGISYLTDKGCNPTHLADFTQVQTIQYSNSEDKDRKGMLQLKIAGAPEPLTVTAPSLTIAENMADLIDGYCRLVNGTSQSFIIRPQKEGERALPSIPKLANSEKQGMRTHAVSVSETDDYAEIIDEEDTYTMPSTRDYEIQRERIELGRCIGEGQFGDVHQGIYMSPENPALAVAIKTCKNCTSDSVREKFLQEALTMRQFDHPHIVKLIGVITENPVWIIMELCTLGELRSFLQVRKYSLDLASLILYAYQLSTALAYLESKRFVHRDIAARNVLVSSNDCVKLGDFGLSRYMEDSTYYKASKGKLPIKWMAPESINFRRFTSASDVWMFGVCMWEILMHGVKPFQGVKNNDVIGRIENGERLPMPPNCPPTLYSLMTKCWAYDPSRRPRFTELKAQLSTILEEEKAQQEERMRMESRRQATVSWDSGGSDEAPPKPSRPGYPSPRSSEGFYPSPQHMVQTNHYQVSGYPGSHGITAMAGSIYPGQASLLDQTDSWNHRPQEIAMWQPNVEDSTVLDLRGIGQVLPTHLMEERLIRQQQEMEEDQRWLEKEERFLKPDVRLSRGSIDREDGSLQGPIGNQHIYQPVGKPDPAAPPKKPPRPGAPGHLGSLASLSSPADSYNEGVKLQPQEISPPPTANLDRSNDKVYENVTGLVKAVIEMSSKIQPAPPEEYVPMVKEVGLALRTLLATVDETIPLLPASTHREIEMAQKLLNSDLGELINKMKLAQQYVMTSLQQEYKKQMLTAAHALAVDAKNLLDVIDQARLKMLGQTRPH

[10] = MRT in ICR(CD-1) mouse at 10 mg/kg, po administered via gavage by triple quadrupole mass spectrometric analysis; type: ADME, organism-based; conditions: in vivo
Procedure, shortened: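 Dosed by gavage at 1 mg/mL in 1% Tween80/water to male ICR mice, 18-22 g, n=3. Blood taken at 0.25, 0.5, 1, 2, 4, 8 and 24 h. Plasma precipitated with methanol:acetonitrile (1:1) containing internal standard, then UPLC-MS/MS on a C18 column with an ammonium acetate/formic acid–acetonitrile gradient. Tmax read directly from the data; MRT calculated per animal from concentration–time curves.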

[11] = target: Angiopoietin-1 receptor (Homo sapiens) (UniProt Q02763); experiment: Inhibition of Tie-2 (unknown origin) at 100 nM relative to control; procedure, shortened: as §2
[12] = target: Mitogen-activated protein kinase 3 (Homo sapiens) (UniProt P27361); experiment: Inhibition of ERK1 (unknown origin) at 10 nM relative to control
[13] = target: Voltage-gated inwardly rectifying potassium channel KCNH2 (Homo sapiens, UniProt Q12809); experiment: Inhibition of human ERG by automated patch clamp electrophysiology assay
Procedure, shortened: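 Automated patch clamp electrophysiology on the hERG channel.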

[14] = target: Fibroblast growth factor receptor 2 (Homo sapiens) (UniProt P21802); experiment: Inhibition of FGFR2 in human SNU-16 cells assessed as decrease in ERK phosphorylation at 25 to 200 nM after 2 hrs by Western blot analysis; type: cell-based
Procedure, shortened: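 SNU-16 cells exposed to compound for 2 h at 37 °C, lysed in 1× SDS sample buffer, resolved by 10% SDS-PAGE and blotted to nitrocellulose; probed for phospho-FGFR, FGFR2, phospho-ERK, ERK and GAPDH, then HRP anti-rabbit or anti-mouse IgG; enhanced chemiluminescence detection.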

[15] = target: Receptor tyrosine-protein kinase erbB-4 (Homo sapiens) (UniProt Q15303); experiment: Inhibition of ErbB4 (unknown origin) at 100 nM relative to control; procedure, shortened: as §1
[16] = AUC (0 to infinity) in ICR(CD-1) mouse at 10 mg/kg, po administered via gavage by triple quadrupole mass spectrometric analysis; type: ADME, organism-based; parameters: dose 10 mg/kg, route oral, time infinity; conditions: in vivo
Procedure, shortened: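 Oral gavage at 1 mg/mL in 1% Tween80/water to male ICR mice (18-22 g, n=3). Plasma sampled at 0.25, 0.5, 1, 2, 4, 8 and 24 h, protein precipitated with methanol:acetonitrile (1:1) containing internal standard, and quantified by UPLC-triple quadrupole MS. AUC and MRT were taken from per-animal time-concentration curves. Cmax is the maximum plasma level and Tmax the time to reach it.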

[17] = target: Fibroblast growth factor receptor 4 (Homo sapiens) (UniProt P22455); experiment: Inhibition of FGFR4 (unknown origin) at 100 nM relative to control; procedure, shortened: as §1

Chain of Receptor tyrosine-protein kinase erbB-4 (Homo sapiens) (Q15303 whole entry, the tested form may be a part): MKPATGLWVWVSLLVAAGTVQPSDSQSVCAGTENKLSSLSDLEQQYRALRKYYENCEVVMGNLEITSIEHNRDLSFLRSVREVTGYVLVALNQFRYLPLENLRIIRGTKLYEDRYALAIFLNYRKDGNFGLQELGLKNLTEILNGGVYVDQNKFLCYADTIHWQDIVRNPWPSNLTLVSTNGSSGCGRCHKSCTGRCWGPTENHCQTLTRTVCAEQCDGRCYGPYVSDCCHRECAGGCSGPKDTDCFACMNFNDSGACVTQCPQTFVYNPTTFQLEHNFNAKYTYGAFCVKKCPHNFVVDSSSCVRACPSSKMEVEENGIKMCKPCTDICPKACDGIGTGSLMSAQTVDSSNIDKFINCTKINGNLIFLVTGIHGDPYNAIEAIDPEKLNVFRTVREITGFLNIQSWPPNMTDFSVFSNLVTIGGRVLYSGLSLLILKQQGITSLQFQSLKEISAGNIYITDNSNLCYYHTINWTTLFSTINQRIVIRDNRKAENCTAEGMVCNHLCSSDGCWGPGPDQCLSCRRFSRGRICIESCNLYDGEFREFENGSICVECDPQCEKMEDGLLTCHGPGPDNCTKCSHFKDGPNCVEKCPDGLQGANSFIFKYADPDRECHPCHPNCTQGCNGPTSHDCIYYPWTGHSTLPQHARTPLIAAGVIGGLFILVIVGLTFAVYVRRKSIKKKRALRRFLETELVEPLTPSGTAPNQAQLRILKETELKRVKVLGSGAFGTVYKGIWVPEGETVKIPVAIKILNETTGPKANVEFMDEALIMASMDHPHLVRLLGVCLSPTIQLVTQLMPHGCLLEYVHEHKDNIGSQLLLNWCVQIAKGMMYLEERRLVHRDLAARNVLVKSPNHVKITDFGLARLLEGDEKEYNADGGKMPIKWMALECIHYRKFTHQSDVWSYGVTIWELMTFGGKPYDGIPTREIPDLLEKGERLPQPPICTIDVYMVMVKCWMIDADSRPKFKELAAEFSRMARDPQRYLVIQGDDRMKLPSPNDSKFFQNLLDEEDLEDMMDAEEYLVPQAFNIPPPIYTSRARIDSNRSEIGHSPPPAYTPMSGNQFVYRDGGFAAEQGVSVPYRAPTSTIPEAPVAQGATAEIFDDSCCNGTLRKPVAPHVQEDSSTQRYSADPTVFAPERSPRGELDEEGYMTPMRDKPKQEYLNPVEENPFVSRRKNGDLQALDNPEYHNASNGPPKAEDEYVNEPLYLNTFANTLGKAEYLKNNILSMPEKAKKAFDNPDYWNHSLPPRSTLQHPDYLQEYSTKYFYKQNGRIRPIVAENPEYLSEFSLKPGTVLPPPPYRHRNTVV
Chain of Cyclin-dependent kinase 4 (Homo sapiens) (P11802 whole entry, the tested form may be a part): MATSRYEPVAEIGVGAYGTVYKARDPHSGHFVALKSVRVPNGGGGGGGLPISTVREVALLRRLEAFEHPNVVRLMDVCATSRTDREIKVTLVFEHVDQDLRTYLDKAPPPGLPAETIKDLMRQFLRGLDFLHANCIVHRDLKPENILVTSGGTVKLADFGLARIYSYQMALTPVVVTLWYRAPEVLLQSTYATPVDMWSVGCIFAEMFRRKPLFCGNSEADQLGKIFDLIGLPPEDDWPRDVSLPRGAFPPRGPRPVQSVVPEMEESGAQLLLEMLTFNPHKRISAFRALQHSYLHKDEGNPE

Cc1ccc(C(=O)Nc2cccc(C(F)(F)F)c2)cc1-c1ccc2c(-c3cnn(C4CC4)c3)n[nH]c2c1
inhibition [1]: 0.9% | inhibition [2]: 0% | inhibition [3]: 47.5% | inhibition [4]: 2.6% | inhibition [5]: 52.3% | inhibition [6]: 6.8% | inhibition [7]: Dose-dependent effect | inhibition [8]: 8.1% | inhibition [9]: 8.4% | MRT [10]: 5.71 h | inhibition [11]: 36.4% | inhibition [12]: -2.8% | IC50 [13]: > 40 µM | inhibition [14]: Active | inhibition [15]: 0% | AUC(0-inf) [16]: 7680 ng·h/mL | inhibition [17]: 27.2%

Reference: ChEMBL document CHEMBL4411287, “Discovery and optimization of a series of 3-substituted indazole derivatives as multi-target kinase inhibitors for the treatment of lung squamous cell carcinoma” (Eur J Med Chem, 2019)
